The record followed here is ChEMBL document CHEMBL4354867, “Validation and Characterization of Five Distinct Novel Inhibitors of Human Cytomegalovirus” (J Med Chem, 2020).

Experiment [1] has as its system Human betaherpesvirus 5. Briefly: Antiviral activity against HCMV TB40 infected in human HFF cells assessed as reduction in plaque formation treated with compound following viral infection and incubated for 8 to 10 days by crystal violet staining based assay. Conditions: Human betaherpesvirus 5, TB40, HFF. Format: functional, organism-based.
Experiment [2] can be described thus: Antiviral activity against Mouse Cytomegalovirus Smith (ATCC VR-1399) infected in mouse MEF cells assessed as reduction in plaque formation measured after 3 days by crystal violet staining based assay. The format is functional, cell-based, Murine cytomegalovirus (strain Smith). Conditions: mef. A digest of the protocol:
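Plaque reduction with MCMV Smith in mouse embryonic fibroblasts, with compound in a carboxymethylcellulose overlay. Assay ended at 3 days and plaques counted after crystal violet staining.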

In experiment [3] the test system is Human betaherpesvirus 5. Briefly: Antiviral activity against GCV-resistant HCMV Towne infected in human HFF cells assessed as reduction in plaque formation at 0.1 to 10 uM treated with compound for 24 hrs followed by viral infection at MOI of […] and measured after 10 days by crystal violet staining based assay. Format: functional, organism-based. Conditions: strain Towne. Summed up:
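Overlay of DMEM with 0.5% carboxymethylcellulose and 4% FBS, 37 °C. After 10 days plaques stained with crystal violet and counted. Data are mean ± SD of triplicates from a representative experiment.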

Experiment [4] relates to Human betaherpesvirus 5. Put plainly: Inhibition of viral protein expression in HCMV Towne infected in human HFF cells assessed as reduction in IE1 expression at 3 uM treated with compound for 24 hrs followed by viral infection at MOI of 1 PFU/cell measured at 72 hrs post infection by Western blot analysis. The format is functional, organism-based. Conditions: strain Towne. Summed up: (§1)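 HFFs pretreated with compound, then infected with HCMV Towne at MOI 1, 0.1 or 0.01. Viral proteins in cell lysates detected at 72 hpi by SDS-PAGE (8–10%), PVDF transfer and chemiluminescent immunoblot. Images from a representative experiment.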
Background: In western blotting, separated proteins are transferred to a membrane and probed.

Experiment [5] has as its system Human betaherpesvirus 5. Briefly: Inhibition of viral protein expression in HCMV Towne infected in human HFF cells assessed as reduction in pp65 expression at 3 uM treated with compound for 24 hrs followed by viral infection at MOI of 1 PFU/cell measured at 72 hrs post infection by Western blot analysis. Format: functional, organism-based. Conditions: strain Towne. Summed up: as §1

Experiment [6] deals with Human betaherpesvirus 5. Put plainly: Inhibition of viral protein expression in HCMV Towne infected in human HFF cells assessed as reduction in pp65 expression at 3 uM treated with compound following viral infection at MOI of 1 PFU/cell measured at 72 hrs post infection by Western blot analysis. Conditions: strain Towne. The format is functional, organism-based. Summed up: (§2)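 HFFs infected with HCMV Towne (MOI 1), then treated with compound. Lysates taken at 72 hpi, equal protein loaded on 8–10% Tris-glycine SDS-PAGE and transferred to PVDF. Primary antibodies overnight at 4 °C, HRP secondary, chemiluminescent detection; β-actin as loading control.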

For experiment [7], the system named is Human betaherpesvirus 5. Briefly: Inhibition of viral protein expression in HCMV Towne infected in human HFF cells assessed as reduction in UL84 expression at 3 uM treated with compound following viral infection at MOI of 1 PFU/cell measured at 72 hrs post infection by Western blot analysis. Format: functional, organism-based. Conditions: strain Towne. A digest of the protocol:
as §2

Experiment [8] deals with Human betaherpesvirus 5. Briefly: Inhibition of viral protein expression in HCMV Towne infected in human HFF cells assessed as reduction in pp65 expression at 3 uM treated with compound for 24 hrs followed by viral infection at MOI of 0.01 PFU/cell measured at 72 hrs post infection by Western blot analysis. The format is functional, organism-based. Conditions: strain Towne. A digest of the protocol: as §1

The subject of experiment [9] is Human betaherpesvirus 5. Put plainly: Antiviral activity against HCMV Towne infected in human HFF cells assessed as reduction in plaque formation treated with compound following viral infection at MOI of 1 PFU/cell and measured at 10 days post-infection in presence of letermovir by crystal violet staining based assay. The format is functional, organism-based. Conditions: Human betaherpesvirus 5, strain Towne, 240 h.

Calls of active or inactive are those of the source. No cut-off for these calls is given here.

As for `COc1ccc(Cl)cc1C(=O)Nc1ccc(NC(=O)c2ccco2)cc1`, the EC50 – broadly, the concentration needed to bring the measured effect to its halfway point – in the experiment on Human betaherpesvirus 5 [1] was 0.12 µM; in [2], “Not Active”; in the experiment with Human betaherpesvirus 5 [9] it was 0.32 µM. In addition, in the experiment with Human betaherpesvirus 5 [3], the outcome was Active. For the same compound, the inhibition result in the experiment on Human betaherpesvirus 5 [4], in the experiment with Human betaherpesvirus 5 [5], in the experiment on Human betaherpesvirus 5 [6] and in the experiment with Human betaherpesvirus 5 [7] was “inactive” in each case. Besides, the inhibition entry in the experiment with Human betaherpesvirus 5 [8] was “Active”.
